Rows were chosen to be rich in hits. Some 1.9% of all compounds tested hit in one or more screens of this group.
Arr AP2 block = human beta-arrestin and AP2 interaction inhibition | FITC-arrestin peptide / GST-AP2 beads, flow cytometry; AP2 beta2 appendage carries R879A mutation | inhibition, % at 10 µM | 340,000 compounds, 0.31% hits | AID 504490;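 active = inhibition above a set limit, near 3 SD of compounds lacking own fluorescence, cut at about 54% in these data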;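 also: plate controls were DMSO wells for no effect and 5 µM unlabelled arrestin peptide for full effect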
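test system = AP2 appendage R879A on GSH beads | buffer or medium = PBS plus Tween 20 (0.05%) and BSA (0.1%) | incubation = 12 min plus 1 h, RT | detection = bead flow cytometry, FITC channel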
PLCb3 inh = PLC-beta3 (human) inhibition, primary screen; Q01970; Purified PLC-beta3, fluorogenic substrate, fluorescence; inhibition, % at 12.2 µM; 370,000 compounds, 0.18% hits; AID 720704;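 also: 0% = median of compound wells on plate and 100% = full blocker control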
procasp7 counter = activates human procaspase-7, counter-screen for procaspase-3 activators; 330,000 compounds, 0.093% hits; recombinant procaspase-7, Ac-DEVD-pNA absorbance 405 nm; D23A/D198A/D206A triple mutant, cannot self-cleave; scale: DMSO 0, 5 µM enzyme 100; AID 463210; activation, % at 8.5 µM;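 active = percent activation above the screen-wide mean plus 3 SD, cut at about 25% in these data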
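System: Procaspase-7 triple mutant (PC-7 D3A); measure: % activation from two-timepoint absorbance difference, scaled to controls; times: 1 h compound preincubation, 2 h substrate cleavage, 25 °C; also added: Ac-DEVD-pNA substrate, 400 µM as added; measured by: Epi-absorbance of released pNA at 405 nm, two timepoints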
sPLA2-III inh = Blocks human group III sPLA2 activity | QFRET BODIPY PC-A2 liposome hydrolysis, fluorescence | 370,000 compounds, 0.56% hits | inhibition, % at 12.2 µM | AID 743126 | Q9NZ20;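 active = inhibition above mean plus 3 SD of compounds lying within the high and low control bounds, cut at about 19% in these data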;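 also: 0% = median of test compound wells and 100% = no enzyme DMSO wells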
procasp3 activ = activates human procaspase-3. AID 463141. 330,000 compounds, 0.11% hits. recombinant procaspase-3 D3A, Ac-DEVD-pNA absorbance 405 nm. activation, % at 8.5 µM;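 active = activation above the mean of all tested compounds plus 3 SD, cut at about 21% in these data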;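 also: 0% = DMSO alone and 100% = DMSO wells spiked with extra 5 µM PC-3 D3A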
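Assay system: Autoprocessing-dead procaspase-3 D3A mutant enzyme; also added: Ac-DEVD-pNA; doses: one concentration, 8.5 µM nominal, 0.8% DMSO; times: 1 h compound preincubation, 2 h substrate hydrolysis at 25 °C; technique: 405 nm absorbance of p-nitroaniline, reads at 0 and 120 min; measure: % activation between DMSO and enzyme-spiked controls; repeats: single replicate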
PLC-gamma1 inh = blocks human PLC-gamma1 enzyme activity. 370,000 compounds, 0.84% hits. P19174. inhibition, % at 12.2 µM. purified PLC-gamma1, fluorogenic substrate, fluorescence. AID 720700; in the data active = inhibition above about 9.5%
Target sequence (P19174 whole entry, looked up): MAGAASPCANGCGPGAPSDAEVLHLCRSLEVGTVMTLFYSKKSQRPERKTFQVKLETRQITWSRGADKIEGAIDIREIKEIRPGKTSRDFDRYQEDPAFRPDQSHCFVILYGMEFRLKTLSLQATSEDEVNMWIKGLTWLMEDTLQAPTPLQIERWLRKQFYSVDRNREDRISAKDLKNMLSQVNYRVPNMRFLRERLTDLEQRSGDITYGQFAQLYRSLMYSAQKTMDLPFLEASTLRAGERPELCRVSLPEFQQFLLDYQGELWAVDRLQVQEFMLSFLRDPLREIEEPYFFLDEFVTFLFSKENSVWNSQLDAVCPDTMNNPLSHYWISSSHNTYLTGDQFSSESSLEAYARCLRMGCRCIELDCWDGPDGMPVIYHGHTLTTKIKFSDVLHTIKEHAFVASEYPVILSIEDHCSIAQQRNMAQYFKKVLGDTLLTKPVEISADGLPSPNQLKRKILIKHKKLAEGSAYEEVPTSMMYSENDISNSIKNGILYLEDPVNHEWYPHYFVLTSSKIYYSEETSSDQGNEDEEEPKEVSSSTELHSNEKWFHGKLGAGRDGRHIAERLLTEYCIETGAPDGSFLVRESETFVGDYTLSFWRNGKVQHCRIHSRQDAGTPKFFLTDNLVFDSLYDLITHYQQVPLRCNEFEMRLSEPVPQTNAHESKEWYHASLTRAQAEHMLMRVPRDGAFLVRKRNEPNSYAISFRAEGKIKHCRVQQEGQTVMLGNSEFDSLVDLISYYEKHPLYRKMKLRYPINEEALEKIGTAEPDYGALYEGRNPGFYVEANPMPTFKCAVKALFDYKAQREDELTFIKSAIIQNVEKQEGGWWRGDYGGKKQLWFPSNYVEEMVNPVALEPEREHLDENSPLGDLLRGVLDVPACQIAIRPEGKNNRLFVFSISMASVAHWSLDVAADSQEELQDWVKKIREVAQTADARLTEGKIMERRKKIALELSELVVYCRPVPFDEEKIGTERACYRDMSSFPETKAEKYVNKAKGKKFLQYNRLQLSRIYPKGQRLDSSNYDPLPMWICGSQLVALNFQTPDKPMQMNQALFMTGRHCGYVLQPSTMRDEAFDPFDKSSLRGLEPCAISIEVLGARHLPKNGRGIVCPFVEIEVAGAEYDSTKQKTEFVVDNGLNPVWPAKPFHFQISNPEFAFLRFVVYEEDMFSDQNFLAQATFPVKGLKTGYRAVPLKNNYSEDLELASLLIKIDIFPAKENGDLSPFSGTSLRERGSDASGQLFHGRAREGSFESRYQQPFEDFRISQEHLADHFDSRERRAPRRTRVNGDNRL
PLCg1 ctr = inhibits human PLC-gamma1 in PLC-beta3 counter-screen; shares compounds with PLC-gamma1 inh; purified PLC-gamma1, fluorogenic substrate, fluorescence; AID 743258; inhibition, % at 12.3 µM; 3,300 compounds, 3.1% hits; in the data active = inhibition above about 9.5%
PLCb3 confirm = human PLC-beta3 inhibition, confirmation; shares compounds with PLC-gamma1 inh; purified PLC-beta3, fluorogenic substrate fluorescence; 3,300 compounds, 1% hits; inhibition, % at 12.3 µM
Starred values were filed as active, the others as inactive; i = inactive; nt = no result given. Rule as the data show it, unless noted: active = inhibition above about 11%; inactive = the rest.

SMILES	Arr AP2 block	PLCb3 inh	procasp7 counter	sPLA2-III inh	procasp3 activ	PLC-gamma1 inh	PLCg1 ctr	PLCb3 confirm
O=C(c1ccco1)N1CCN=C1SCc1ccccc1Cl	8	17*	12	4	6	-2	-1	1
Cc1ccc(-c2nc(C3CCCN(S(=O)(=O)c4ccc(C)c(C)c4)C3)no2)cc1 (stereo not drawn)	nt	5	nt	9	nt	8	nt	nt
CCn1c(SCC(=O)Nc2ccc(C(C)=O)cc2)nc2nc3c(cc2c1=O)CCCC3	1	-1	9	9	-6	9.7*	7	5
O=c1[nH]c(CSc2nc3ccccc3s2)nc2ccccc12	1	-9	0	-36	-1	-4	nt	nt
Cc1ccc(S(=O)(=O)N2CCN(CC(=O)N/N=C\c3ccccn3)CC2)cc1	-1	-5	-8	15	9	1	nt	nt
C[C@H](CO)N1C[C@H](C)[C@@H](CN(C)CC2CC2)Oc2c(NS(=O)(=O)c3ccccc3)cccc2C1=O	-7	-1	1	4	10	-2	nt	nt
O=C(CN1CCC(n2nnc3cc(C(F)(F)F)ccc32)CC1)N1CCc2ccccc21	32	7	12	8	2	13*	-6	-2
COc1ccc(NS(=O)(=O)c2ccc(S(=O)(=O)N3CCCC3)cc2)cc1Cl	3	2	-8	-22	-9	15*	3	1
CC1CCCC(C)N1C(=O)COC(=O)c1ccc(O)cc1 (stereo not drawn)	1	0	-1	1	1	20*	-8	-2
CCOCCCNC(=O)CN1CCN(S(=O)(=O)c2ccc3c(c2)CCC3)CC1	4	-10	-4	12	-5	9.6*	-6	-4
O=C(Cn1c(=O)oc2ccccc21)N1CCN(c2ccccc2)CC1	4	-1	1	0	-8	-1	nt	nt
Nc1ncnc2c1ncn2C1OC(COP(=O)(O)O)C(O)C1O (stereo not drawn)	3	1	11	5	7	41*	55*	1
CCn1c(SCC(N)=O)nnc1-c1ccc2c(c1)OCO2	13	2	-4	5	11	2	nt	nt
COc1ccc(CNCC#Cc2ccc(C)cc2)c(OC)c1	nt	-1	nt	0	nt	0	nt	nt
Cc1cccc(CCNC(=O)C2CCCN(S(=O)(=O)c3cccc4nsnc34)C2)c1 (stereo not drawn)	1	9	-2	14	-8	17*	-2	1
Cc1cccc(NC(=O)NNC(=O)c2cc3ccccc3cc2O)c1C	-5	-113	5	17	-6	-108	nt	nt
CCn1nnnc1SCC(=O)N1CCCc2ccccc21	5	11*	3	0	10	-1	0	3
CNCCCN1c2ccccc2CCc2ccccc21	6	3	-7	2	3	10*	5	0
Nc1ccccc1-c1nc2ccccc2s1	1	i	-3	10	-7	-485	nt	nt
O=C(c1cc2ccccc2oc1=O)N1CCCC1	4	3	10	6	-2	15*	-6	-11
COc1ccccc1CNS(=O)(=O)c1ccc(Br)s1	40	-5	-8	-7	-2	-1	nt	nt
Cc1cc(/C=C2/C(=N)N3C(c4ccccc4)=CSC3=NC2=O)c(C)n1-c1ccc(Cl)cc1	-4	-1	nt	7	nt	1	nt	nt
CC(C)CNc1ccc2c(c1)OC[C@H](C)NS2(=O)=O	nt	-2	nt	2	nt	0	nt	nt
CCCNC(=O)C(Cc1cccc(Cl)c1)NC(=O)c1ccccc1 (stereo not drawn)	-1	14*	-5	9	1	5	-1	2
O=C(N[C@@H](Cc1ccccc1)C(=O)NC1CC1)c1ccc(Cl)cc1	2	-3	-10	2	-7	10*	0	1
SMILES	Arr AP2 block	PLCb3 inh	procasp7 counter	sPLA2-III inh	procasp3 activ	PLC-gamma1 inh	PLCg1 ctr	PLCb3 confirm
Cc1ccc(NC(=O)CN(C)C(=O)c2ccc(S(=O)(=O)N(C)c3ccccc3)cc2)cc1	25	-2	-6	2	1	11*	-2	0
COCCNCCCOc1ccc(Br)cc1Cl	-4	-4	4	18	4	11*	9.5*	3
O=[N+]([O-])c1ccc(CSc2nc3ncc(Br)cc3[nH]2)cc1	17	0	-7	6	0	11*	-3	0
Cc1cc(NC(=O)c2ccc(NS(=O)(=O)c3ccccc3F)cc2)no1	nt	-3	nt	1	nt	0	nt	nt
N#C/C(=C\c1ccc(OCc2ccc(F)cc2)cc1)C(=O)Nc1cccc(C(=O)O)c1	-4	8	-8	4	9	10*	-8	-12
O=C(Nc1ccccc1N1CCCCC1)c1ccc(F)c(S(=O)(=O)N2CCOCC2)c1	-7	-1	5	-1	12	2	nt	nt
CC12CCC(=O)N1C(C(=O)OCC(=O)Nc1cc(S(=O)(=O)N3CCCCC3)ccc1Cl)CS2 (stereo not drawn)	-2	-1	-3	9	-6	1	nt	nt
CC(C)(C)n1nnnc1C(c1ccccc1)N1CCN(C(=O)C2CCCO2)CC1 (stereo not drawn)	nt	4	nt	10	nt	9.9*	-6	2
O=C(OCc1ccccc1)N1CCC2CC1c1ccc(N3CCOCC3)cc12 (stereo not drawn)	nt	3	nt	13	nt	-1	nt	nt
O=C(CC1=NC2(CCCC2)Cc2ccccc21)N1CCOCC1	-3	-1	-1	6	1	-2	nt	nt
CC(=O)C1C(c2ccccc2)c2c(n[nH]c2C)CC1(C)O (stereo not drawn)	-9	3	-6	8	-3	12*	-4	-3
CC(C)(Oc1ccc(Cl)cc1)C(=O)OCC(=O)Nc1ncc(Cl)cc1Cl	-2	12*	14	-6	4	8	-1	1
CCCC(=O)Nc1ccc(C(N)=O)cc1	-8	-1	-2	9	-6	-2	nt	nt
COc1ccc(Cl)cc1NC(=O)c1nnn(CC(=O)Nc2ccc(C)c(C)c2)c1N	3	-5	1	-6	-2	9.7*	-19	-18
COC(=O)[C@]12C[C@H](CC(=O)NCc3cccs3)C(=O)N(CCC3=CCCCC3)C1=C[C@H](C(C)(C)C)O[C@@H]2C	nt	2	nt	1	nt	2	nt	nt
Cc1ccc2c(c1)N(CCC(=O)NC1CC1)C(=O)C(C)O2 (stereo not drawn)	28	12*	4	4	5	6	-3	-6
